Source: PubChem BioAssay (several laboratories)
PMI act satM6P = activators of human phosphomannose isomerase at near-saturating mannose 6-phosphate. P34949. coupled PMI enzyme assay, resazurin fluorescence, 20 min; stronger effect = higher value; 1 = untreated enzyme, 0 = substrate-free blank. activation factor at 20 µM. 190,000 compounds, 0.34% hits;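 active = activation factor of 2 or more at 20 µM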
Target sequence (P34949 whole entry, looked up): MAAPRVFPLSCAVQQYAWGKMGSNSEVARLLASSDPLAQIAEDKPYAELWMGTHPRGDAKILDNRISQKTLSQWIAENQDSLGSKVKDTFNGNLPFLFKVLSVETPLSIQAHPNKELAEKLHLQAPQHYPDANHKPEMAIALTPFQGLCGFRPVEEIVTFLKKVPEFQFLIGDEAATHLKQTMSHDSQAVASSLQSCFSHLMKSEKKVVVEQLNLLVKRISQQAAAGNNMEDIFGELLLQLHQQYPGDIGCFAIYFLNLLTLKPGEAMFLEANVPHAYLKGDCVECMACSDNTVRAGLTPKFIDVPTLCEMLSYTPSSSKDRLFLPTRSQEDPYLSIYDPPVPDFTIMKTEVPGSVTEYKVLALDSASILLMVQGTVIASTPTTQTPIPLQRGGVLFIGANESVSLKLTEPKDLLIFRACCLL
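Material: human phosphomannose isomerase with PGI, G6PDH, diaphorase coupling enzymes; amount: PMI at 15 ng/mL final; also added: Mannose-6-phosphate 1.0 mM (near-saturating) plus 0.22 mM NADP+; incubation: enzyme reaction with compound 20 min at room temperature; signal: resorufin fluorescence (Ex 544/Em 590 nm) from resazurin via diaphorase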
PMI activator = phosphomannose isomerase (human) activation; AID 1214; purified human PMI, coupled resazurin fluorescence, 20 min; stronger effect = higher value; 1 = vehicle control, 0 substrate-free wells; 190,000 compounds, 0.005% hits; P34949; activation factor at 20 µM;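 active = activation factor of 2 or more at 20 µM, relative to plate controls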
L major viab = Leishmania major promastigote growth inhibition | Leishmania major promastigotes, resazurin fluorescence viability | inhibition, % at 10 µM | 200,000 compounds, 9% hits; in the data active = inhibition above about 50%;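 also: promastigotes grown with compound for 44 hours at 28 °C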
Diaph act CS = activates diaphorase or chemically reduces, flagging diaphorase assay artifacts | Diaphorase/resazurin coupled assay, resorufin fluorescence, 16 min; stronger effect = higher value; 1 = vehicle wells, 0 = NADH-free wells | AID 1229 | activation factor at 20 µM | 190,000 compounds, 0.005% hits;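 active = diaphorase activity raised at least twofold by the compound at 20 µM; inactive = activation factor below 2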
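System – purified diaphorase enzyme from Clostridium kluyveri · Input – enzyme 0.07 U/mL final · Also added – final NADH 0.114 mM, resazurin 0.1 mM · Measured by – fluorescence of resorufin, 544 nm excitation, 590 nm emission · Timing – 16 min enzyme reaction, ambient temperature · Measure – resorufin increase flagging diaphorase activators or reducers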
WT yeast gro inh = growth inhibition of WT yeast, mitochondrial fusion screen; inhibition, % at 10 µM; mitochondrial fusion phenotypic screen, WT strain; 190,000 compounds, 2.1% hits; in the data active = inhibition above about 58%; tested in S. cerevisiae
An asterisk follows results filed as active; nt = no result given. An excerpt weighted towards active compounds, which were near 10% of everything screened.

SMILES	PMI act satM6P	PMI activator	L major viab	Diaph act CS	WT yeast gro inh
O=C(Nc1cccc(F)c1)c1cc(S(=O)(=O)NCCC2=CCCCC2)ccc1F	1	0.9	14	0.9	60*
O=C(c1ccccc1-n1cccn1)N1CCc2c([nH]c3ccccc23)C1c1ccccn1 (stereo not given)	1	0.9	6	0.8	22
Cc1ccccc1OCc1nnc(SCC(=O)Nc2c(C)n(C)n(-c3ccccc3)c2=O)n1-c1ccccc1	1	0.9	59*	0.8	-6
Cc1ccc(CCC(=O)Nc2ccccc2F)s1	1.1	1	-2	0.9	16
NS(=O)(=O)c1ccc(NC(=S)NC(=O)c2ccc(Br)o2)cc1	0.9	0.9	-8	0.8	6
CC(C)c1ccccc1NC(=S)NC1CCCCC1	1	1	35	0.9	71*
CCc1ccc(Cc2cnc(NC(=O)C3=NCCN3)s2)cc1	0.8	0.8	-6	1	37
COc1ccc(S(=O)(=O)Nc2ccccc2C(=O)NC(C)(C)C)cc1OC	1	1	-8	0.9	8
Nn1c(SCC(=O)Nc2ccc3c(c2)OCO3)nnc1-c1ccncc1	1.1	1	-3	0.9	88*
Cc1nc(Nc2cccc(C(C)O)c2)c2nnn(Cc3ccccc3F)c2n1 (stereo not given)	1	0.9	3	0.9	-6
CCOc1ccccc1NC(=O)NC(=O)N(C)S(=O)(=O)c1ccc(C)cc1	0.8	0.9	-8	0.8	62*
FC(F)(F)c1cnc(Sc2nc3nccc(-c4ccc(Cl)cc4)n3n2)c(Cl)c1	1	1	5	1	96*
CC(C)(C)NC(=O)CSC(=Nc1ccc(F)cc1)NC#N	0.9	0.9	19	0.8	11
COC(=O)c1ccccc1NS(=O)(=O)c1ccc2c3c(cccc13)C(=O)N2	0.8	0.8	16	0.7	nt
CC(C)CC(=O)N1CCC(N2CCN(c3ccccc3)CC2)CC1	1	1	90*	1	20
COc1ccc(N2CCN(C(=O)CSc3ccccc3N)CC2)cc1	0.7	0.5	63*	0.8	-6
COc1ccccc1N1CCN(CC(=O)Nc2ccc(CN3CCCCC3)cc2)CC1	1	1	64*	0.8	-10
Cc1ccc(NC(=O)CN(Cc2ccccc2)S(C)(=O)=O)cc1C	0.9	1	-5	0.8	14
COc1ccccc1Nc1nc(-c2sc(NC(=O)CC(C)C)nc2C)cs1	0.7	0.7	67*	1	3
COc1cccc(C(=O)N2CCOCC2)c1	1.1	1.1	-3	0.9	-7
CCCCNc1cc(F)nc(N)n1	1.1	1.1	-6	1	7
Cc1ccc(C)c(OCC(O)CN2CCN(CCN3C(=O)c4cccc5cccc(c45)C3=O)CC2)c1 (stereo not given)	1.1	1	100*	1	28
CC(=O)c1ccc(C(=O)N2CCC(CO)(Cc3cccc(C(F)(F)F)c3)CC2)cc1	1	1	7	0.9	9
CCOC(=O)c1c(NC(=O)CN2CCCCC2)sc2c1CCCC2O (stereo not given)	1	0.9	14	0.8	12
Cc1ccc2nc(-c3ccccc3)c(CN3CCSCC3)n2c1	1	1	63*	0.9	-2
SMILES	PMI act satM6P	PMI activator	L major viab	Diaph act CS	WT yeast gro inh
CCc1nnc(NC(=O)Nc2ccccc2OC)s1	1	1	-8	0.9	59*
COc1ccc(NC(=O)c2csc(Cc3ccc(Cl)cc3)n2)cc1	1	0.9	-8	0.9	59*
CC(=O)Nc1ccc2nc(C3CC3)n(Cc3ccc(Cl)cc3)c(=O)c2c1	1.1	1	84*	0.9	9
CC1(c2ccc3ccccc3c2)NC(=O)N(CC(=O)Nc2cccc(S(=O)(=O)N3CCOCC3)c2)C1=O (stereo not given)	0.8	0.8	-6	0.7	0
COc1ccc(-c2c(C)oc3c(CN4CCN(C)CC4)c(O)ccc3c2=O)cc1	0.9	0.8	99*	0.9	13
Cc1cc(/C=N/n2cnnc2)c(C)n1-c1ccccc1	1	1	23	1	-15
CCOc1cc(CN2CCN(CCc3ccccc3)C(CCO)C2)ccc1OC (stereo not given)	1.1	1	19	0.7	6
CCCCCCCCC(=O)N/N=C(\C)c1cccnc1	2.3*	1.5	3	1	-7
O=c1c(Cc2ccc(Cl)cc2)c(O)ccn1Cc1ccncc1	1	0.9	0	1.1	-12
Cn1c(Sc2ccc(C(=O)O)cc2[N+](=O)[O-])nnc1-c1ccccc1	1.1	1.1	-8	0.9	-2
CC(C)NS(=O)(=O)c1ccc(CCC(=O)NCc2cccnc2)cc1	1	1	-8	0.9	0
C=CCc1ccc(OCC(O)CN2CCCCC2)c(OC)c1 (stereo not given)	0.9	1	78*	0.8	-2
CCOC(=O)c1c(C)[nH]c(C2=NNC(=NC3CC3)SC2)c1C	0.8	0.8	1	0.9	-19
CCS(=O)(=O)CCSC1OC(COC(C)=O)C(OC(C)=O)C(OC(C)=O)C1OC(C)=O (stereo not given)	1.1	1	-5	0.9	-7
O=C(O)C(Cc1c[nH]c2ccccc12)N1CCS(=O)(=O)CC1 (stereo not given)	0.8	1.1	2	0.9	-8
Clc1ccc2c(NNc3ccccc3Cl)ccnc2c1	1.9	1.2	-3	0.9	6
COC(=O)c1sc2nc(CN3CCN(c4ccc(OC)cc4)CC3)[nH]c(=O)c2c1C	0.7	0.8	-3	0.9	-7
NC(=O)N/N=C/c1cc(Br)ccc1OC(=O)c1ccccc1	1	1	40	0.9	-8
O=C(c1sc2ccccc2c1Cl)N(Cc1ccccc1)C1CCS(=O)(=O)C1 (stereo not given)	0.8	0.8	46	0.8	0
COc1ccc(Cn2nnnc2C(c2cccnc2)N2CCN(c3ccc(O)cc3)CC2)cc1 (stereo not given)	0.7	0.7	94*	0.7	2
CC(=O)N1CCN(c2ccc(Nc3ncnc4c3oc3ccccc34)cc2)CC1	0.8	0.9	62*	0.8	0
Nc1cccc(NC(=O)c2cccs2)c1	0.9	0.9	2	0.9	56
COc1ccc(C(C(=O)NC2CCCC2)N(Cc2ccccc2)C(=O)CNC(=O)c2ccco2)cc1 (stereo not given)	1	0.9	67*	1	-4
Cc1cc(N2CCCC2)ccc1/C=N/n1cnnc1	1	1	67*	1.1	-4
Cc1ccc(N/N=C(\C#N)C(N)=S)cc1C	2.1*	1.3	50*	1	49
Fc1ccc(CNCc2ccccc2Cl)cc1	1.2	1.1	1	0.9	2
